Columns and labels:
Type in all cases: cell-based
GFP–PKCθ wild-type = GFP–PKCθ wild-type (Mus musculus, UniProt Q02111); assay: Confocal translocation in living LNCaP cells
Procedure, shortened: (§1)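 Mouse full-length PKCθ (wild-type or C1B point mutant) carrying a C-terminal EGFP tag via a GGNSGG spacer, transfected into LNCaP prostate cancer cells. Living cells were exposed to PMA and imaged by confocal microscopy over a time course. Membrane/cytoplasm intensity ratios were quantified from the images; means ± S.E.M., with images typical of three to four independent experiments.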

full-length PKCθ Q258G = full-length PKCθ Q258G (Mus musculus, UniProt Q02111, Q258G); assay: Membrane translocation in HEK-293 cells; settings: 50 nM PMA, 2 h
full-length PKCθ Q258G, sequence (Q02111 whole entry Q258G): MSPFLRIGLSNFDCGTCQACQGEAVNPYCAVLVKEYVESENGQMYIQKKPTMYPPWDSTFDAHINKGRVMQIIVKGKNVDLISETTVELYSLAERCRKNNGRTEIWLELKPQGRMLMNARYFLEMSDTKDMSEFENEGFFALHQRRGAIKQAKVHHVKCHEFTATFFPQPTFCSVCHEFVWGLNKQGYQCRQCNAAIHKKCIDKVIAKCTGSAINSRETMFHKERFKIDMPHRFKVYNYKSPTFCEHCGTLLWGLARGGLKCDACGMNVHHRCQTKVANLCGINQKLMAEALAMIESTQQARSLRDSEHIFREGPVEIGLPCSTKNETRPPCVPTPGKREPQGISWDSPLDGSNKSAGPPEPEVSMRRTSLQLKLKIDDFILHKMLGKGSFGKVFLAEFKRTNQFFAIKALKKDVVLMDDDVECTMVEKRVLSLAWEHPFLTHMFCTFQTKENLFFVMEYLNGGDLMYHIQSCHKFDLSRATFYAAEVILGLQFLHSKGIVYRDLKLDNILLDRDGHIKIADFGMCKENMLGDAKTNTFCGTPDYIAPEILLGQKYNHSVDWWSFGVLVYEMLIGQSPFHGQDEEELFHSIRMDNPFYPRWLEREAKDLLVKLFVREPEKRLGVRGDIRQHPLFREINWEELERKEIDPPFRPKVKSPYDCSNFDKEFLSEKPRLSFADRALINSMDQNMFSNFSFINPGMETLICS

GFP–PKCθ W253G = GFP–PKCθ W253G (Mus musculus, UniProt Q02111, W253G); assay: Confocal translocation in living LNCaP cells
GFP–PKCθ W253G, sequence (Q02111 whole entry W253G): as the sequence (Q02111 whole entry Q258G) above, with W253G, G258Q counted along it
Procedure, shortened: as §1

GFP–PKCθ T243A = GFP–PKCθ T243A (Mus musculus, UniProt Q02111, T243A); assay: Confocal translocation in living LNCaP cells
GFP–PKCθ T243A, sequence (Q02111 whole entry T243A): as the sequence (Q02111 whole entry Q258G) above, with T243A, G258Q counted along it
Procedure, shortened: as §1

GFP–PKCθ L255G = GFP–PKCθ L255G (Mus musculus, UniProt Q02111, L255G); assay: Confocal translocation in living LNCaP cells
GFP–PKCθ L255G, sequence (Q02111 whole entry L255G): as the sequence (Q02111 whole entry Q258G) above, with L255G, G258Q counted along it
Procedure, shortened: as §1

full-length PKCθ T243A = full-length PKCθ T243A (Mus musculus, UniProt Q02111, T243A); assay: Membrane translocation in HEK-293 cells; settings: 50 nM PMA, 2 h
full-length PKCθ T243A, sequence (Q02111 whole entry T243A): as the sequence (Q02111 whole entry Q258G) above, with T243A, G258Q counted along it

full-length PKCθ Y239A = full-length PKCθ Y239A (Mus musculus, UniProt Q02111, Y239A); assay: Membrane translocation in HEK-293 cells; settings: 50 nM PMA, 2 h
full-length PKCθ Y239A, sequence (Q02111 whole entry Y239A): as the sequence (Q02111 whole entry Q258G) above, with Y239A, G258Q counted along it

full-length PKCθ L255G = full-length PKCθ L255G (Mus musculus, UniProt Q02111, L255G); assay: Membrane translocation in HEK-293 cells; settings: 50 nM PMA, 2 h
full-length PKCθ L255G, sequence (Q02111 whole entry L255G): as the sequence (Q02111 whole entry Q258G) above, with L255G, G258Q counted along it

full-length PKCθ W253G = full-length PKCθ W253G (Mus musculus, UniProt Q02111, W253G); assay: Membrane translocation in HEK-293 cells; settings: 50 nM PMA, 2 h
full-length PKCθ W253G, sequence (Q02111 whole entry W253G): as the sequence (Q02111 whole entry Q258G) above, with W253G, G258Q counted along it

GFP–PKCθ Q258G = GFP–PKCθ Q258G (Mus musculus, UniProt Q02111, Q258G); assay: Confocal translocation in living LNCaP cells
GFP–PKCθ Q258G, sequence (Q02111 whole entry Q258G): as the sequence (Q02111 whole entry Q258G) above
Procedure, shortened: as §1

GFP–PKCθ Y239A = GFP–PKCθ Y239A (Mus musculus, UniProt Q02111, Y239A); assay: Confocal translocation in living LNCaP cells
GFP–PKCθ Y239A, sequence (Q02111 whole entry Y239A): as the sequence (Q02111 whole entry Q258G) above, with Y239A, G258Q counted along it
Procedure, shortened: as §1

[1] = 100 nM PMA (second block, r6-r8), 5 min
[2] = 100 nM PMA (second block, r6-r8), 10 min
[3] = 100 nM PMA (second block, r6-r8), 20 min
[4] = 100 nM PMA as printed (first block, r3-r5), 5 min
[5] = 100 nM PMA as printed (first block, r3-r5), 10 min
[6] = 100 nM PMA as printed (first block, r3-r5), 20 min

GFP–PKCθ wild-type, sequence (Q02111 whole entry): as the sequence (Q02111 whole entry Q258G) above, with G258Q counted along it

CCCCCCCCCCCCCC(=O)O[C@@H]1[C@@H](C)[C@@]2(O)[C@@H](C=C(CO)C[C@]3(O)C(=O)C(C)=C[C@@H]23)[C@@H]2C(C)(C)[C@]12OC(C)=O [PMA]
Membrane/cytoplasmic intensity ratio, PKCθ WT (GFP–PKCθ wild-type; 10 nM PMA, 5 min): 1.0 ± 0.1
Membrane/cytoplasmic intensity ratio, PKCθ WT (GFP–PKCθ wild-type; 10 nM PMA, 10 min): 1.0 ± 0.1
Membrane/cytoplasmic intensity ratio, PKCθ WT (GFP–PKCθ wild-type; 10 nM PMA, 20 min): 1.2 ± 0.4
time to marked translocation to the plasma membrane (GFP–PKCθ wild-type; 100 nM PMA): ≤ 2 min
Membrane/cytoplasmic intensity ratio, PKCθ WT (GFP–PKCθ wild-type; [1]): 8.1 ± 1.2
Membrane/cytoplasmic intensity ratio, PKCθ WT (GFP–PKCθ wild-type; [2]): 6.5 ± 0.7
Membrane/cytoplasmic intensity ratio, PKCθ WT (GFP–PKCθ wild-type; [3]): 5.4 ± 0.5
Membrane/cytoplasmic intensity ratio, PKCθ WT (GFP–PKCθ wild-type; [4]): 14.5 ± 2.2
Membrane/cytoplasmic intensity ratio, PKCθ WT (GFP–PKCθ wild-type; [5]): 11.3 ± 2.1
Membrane/cytoplasmic intensity ratio, PKCθ WT (GFP–PKCθ wild-type; [6]): 12.1 ± 2.2
reduction in membrane translocation compared with the wild-type (full-length PKCθ Q258G): 21.6%
Membrane/cytoplasmic intensity ratio, PKCθ W253G (GFP–PKCθ W253G; 10 nM PMA, 5 min): 1.0 ± 0.1
Membrane/cytoplasmic intensity ratio, PKCθ W253G (GFP–PKCθ W253G; 10 nM PMA, 10 min): 1.1 ± 0.1
Membrane/cytoplasmic intensity ratio, PKCθ W253G (GFP–PKCθ W253G; 10 nM PMA, 20 min): 1.2 ± 0.2
Membrane/cytoplasmic intensity ratio, PKCθ W253G (GFP–PKCθ W253G; [1]): 1.9 ± 0.4
Membrane/cytoplasmic intensity ratio, PKCθ W253G (GFP–PKCθ W253G; [2]): 3.0 ± 0.7
Membrane/cytoplasmic intensity ratio, PKCθ W253G (GFP–PKCθ W253G; [3]): 2.6 ± 0.6
Membrane/cytoplasmic intensity ratio, PKCθ W253G (GFP–PKCθ W253G; [4]): 11.4 ± 3.6
Membrane/cytoplasmic intensity ratio, PKCθ W253G (GFP–PKCθ W253G; [5]): 12.7 ± 3.9
Membrane/cytoplasmic intensity ratio, PKCθ W253G (GFP–PKCθ W253G; [6]): 13.2 ± 5.0
Membrane/cytoplasmic intensity ratio, PKCθ T243A (GFP–PKCθ T243A; 10 nM PMA, 5 min): 1.0 ± 0.0
Membrane/cytoplasmic intensity ratio, PKCθ T243A (GFP–PKCθ T243A; 10 nM PMA, 10 min): 1.3 ± 0.2
Membrane/cytoplasmic intensity ratio, PKCθ T243A (GFP–PKCθ T243A; 10 nM PMA, 20 min): 1.7 ± 0.1
time by which translocation was largely complete (GFP–PKCθ T243A; 100 nM PMA): ≤ 5 min
Membrane/cytoplasmic intensity ratio, PKCθ T243A (GFP–PKCθ T243A; [1]): 3.6 ± 1.1
Membrane/cytoplasmic intensity ratio, PKCθ T243A (GFP–PKCθ T243A; [2]): 3.7 ± 0.8
Membrane/cytoplasmic intensity ratio, PKCθ T243A (GFP–PKCθ T243A; [3]): 3.1 ± 0.6
Membrane/cytoplasmic intensity ratio, PKCθ T243A (GFP–PKCθ T243A; [4]): 10.3 ± 1.9
Membrane/cytoplasmic intensity ratio, PKCθ T243A (GFP–PKCθ T243A; [5]): 9.9 ± 1.5
Membrane/cytoplasmic intensity ratio, PKCθ T243A (GFP–PKCθ T243A; [6]): 7.4 ± 1.5
Membrane/cytoplasmic intensity ratio, PKCθ L255G (GFP–PKCθ L255G; 10 nM PMA, 5 min): 1.1 ± 0.1
Membrane/cytoplasmic intensity ratio, PKCθ L255G (GFP–PKCθ L255G; 10 nM PMA, 10 min): 1.1 ± 0.1
Membrane/cytoplasmic intensity ratio, PKCθ L255G (GFP–PKCθ L255G; 10 nM PMA, 20 min): 1.1 ± 0.0
Membrane/cytoplasmic intensity ratio, PKCθ L255G (GFP–PKCθ L255G; [1]): 1.3 ± 0.1
Membrane/cytoplasmic intensity ratio, PKCθ L255G (GFP–PKCθ L255G; [2]): 1.6 ± 0.2
Membrane/cytoplasmic intensity ratio, PKCθ L255G (GFP–PKCθ L255G; [3]): 2.3 ± 0.4
Membrane/cytoplasmic intensity ratio, PKCθ L255G (GFP–PKCθ L255G; [4]): 4.8 ± 1.5
Membrane/cytoplasmic intensity ratio, PKCθ L255G (GFP–PKCθ L255G; [5]): 6.0 ± 1.2
Membrane/cytoplasmic intensity ratio, PKCθ L255G (GFP–PKCθ L255G; [6]): 7.2 ± 1.9
reduction in membrane translocation compared with the wild-type (full-length PKCθ T243A): 12.5%
reduction in membrane translocation compared with the wild-type (full-length PKCθ Y239A): 17.1%
reduction in membrane translocation compared with the wild-type (full-length PKCθ L255G): 19.4%
reduction in membrane translocation compared with the wild-type (full-length PKCθ W253G): 14.8%
Membrane/cytoplasmic intensity ratio, PKCθ Q258G (GFP–PKCθ Q258G; 10 nM PMA, 5 min): 1.2 ± 0.1
Membrane/cytoplasmic intensity ratio, PKCθ Q258G (GFP–PKCθ Q258G; 10 nM PMA, 10 min): 1.1 ± 0.1
Membrane/cytoplasmic intensity ratio, PKCθ Q258G (GFP–PKCθ Q258G; 10 nM PMA, 20 min): 1.1 ± 0.0
Membrane/cytoplasmic intensity ratio, PKCθ Q258G (GFP–PKCθ Q258G; [1]): 1.0 ± 0.0
Membrane/cytoplasmic intensity ratio, PKCθ Q258G (GFP–PKCθ Q258G; [2]): 1.1 ± 0.0
Membrane/cytoplasmic intensity ratio, PKCθ Q258G (GFP–PKCθ Q258G; [3]): 1.1 ± 0.0
Membrane/cytoplasmic intensity ratio, PKCθ Q258G (GFP–PKCθ Q258G; [4]): 1.2 ± 0.1
Membrane/cytoplasmic intensity ratio, PKCθ Q258G (GFP–PKCθ Q258G; [5]): 2.0 ± 0.3
Membrane/cytoplasmic intensity ratio, PKCθ Q258G (GFP–PKCθ Q258G; [6]): 2.1 ± 0.4
plasma membrane translocation response (GFP–PKCθ Q258G; 100 nM PMA, by 20 min): little response
plasma membrane translocation response (GFP–PKCθ Q258G; 1000 nM PMA, later times): partial translocation
Membrane/cytoplasmic intensity ratio, PKCθ Y239A (GFP–PKCθ Y239A; 10 nM PMA, 5 min): 1.1 ± 0.0
Membrane/cytoplasmic intensity ratio, PKCθ Y239A (GFP–PKCθ Y239A; 10 nM PMA, 10 min): 1.1 ± 0.1
Membrane/cytoplasmic intensity ratio, PKCθ Y239A (GFP–PKCθ Y239A; 10 nM PMA, 20 min): 1.0 ± 0.0
Membrane/cytoplasmic intensity ratio, PKCθ Y239A (GFP–PKCθ Y239A; [1]): 1.7 ± 0.4
Membrane/cytoplasmic intensity ratio, PKCθ Y239A (GFP–PKCθ Y239A; [2]): 2.3 ± 0.8
Membrane/cytoplasmic intensity ratio, PKCθ Y239A (GFP–PKCθ Y239A; [3]): 2.3 ± 0.5
Membrane/cytoplasmic intensity ratio, PKCθ Y239A (GFP–PKCθ Y239A; [4]): 3.8 ± 1.8
Membrane/cytoplasmic intensity ratio, PKCθ Y239A (GFP–PKCθ Y239A; [5]): 4.2 ± 1.6
Membrane/cytoplasmic intensity ratio, PKCθ Y239A (GFP–PKCθ Y239A; [6]): 5 ± 0.4
